HSF1 activator – increases HSF-1 driven luciferase reporter signal | NIH3T3-HGL HSF-1 luciferase reporter, MG132, 8 h; 100% = twice DMSO control signal | activation, % at 9 µM | hit rate 1.7% among 300,000 | AID 504408;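 active means mean replicate activation of at least 50% with a set share of replicates each reaching 50%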;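 further: 0% = median of the neutral control wells and 100% = twice that signal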
Rad51 HR inh – blocks human Rad51 in homologous recombination. Q06609. hit rate 0.085% among 200,000. inhibition, % at 10 µM. hRad51 DNA strand exchange, fluorescence dequenching;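 active means inhibition above 40% at the single screening dose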;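 further: 0% = DMSO control wells and 100% = blanks with heterologous ssDNA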
Target sequence (Q06609 whole entry, looked up): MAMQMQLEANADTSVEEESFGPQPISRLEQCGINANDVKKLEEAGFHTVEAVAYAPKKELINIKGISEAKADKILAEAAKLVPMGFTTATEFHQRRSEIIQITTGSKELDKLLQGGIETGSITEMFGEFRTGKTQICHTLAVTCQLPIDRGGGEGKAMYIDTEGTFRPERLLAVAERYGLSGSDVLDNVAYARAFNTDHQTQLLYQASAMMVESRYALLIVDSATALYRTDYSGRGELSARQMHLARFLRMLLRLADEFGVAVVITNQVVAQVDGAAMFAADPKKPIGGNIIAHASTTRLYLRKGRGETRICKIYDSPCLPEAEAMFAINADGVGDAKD
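Material: Human Rad51 nucleoprotein filaments preassembled on unlabelled ssDNA | Also added: Labelled 47-mer dsDNA for strand exchange | Dosing: Single dose, 10 µM final compound | Schedule: 30-min compound preincubation and 15-min exchange, both room temperature | Technique: Fluorescence dequenching at 485/520 nm | Measure: Percent inhibition relative to plate controls and blanks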
Mdm2 ligase inh – blocks human Mdm2 ubiquitin ligase activity; Q00987; cell-based MDM2 ubiquitination luciferase reporter, 2 h; 0 = plate control, 100 = twice control, blank-subtracted; signal enhancement, % at 5 µM; hit rate 0.11% among 210,000; AID 1230;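 active means signal enhancement of 30% or more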;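 further: luminescence tracks abundance of the self-degrading MDM2-luciferase fusion protein; higher signal means inhibition of MDM2 E3 ligase activity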
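Test system: mammalian cells stably expressing self-ubiquitinating, self-degrading MDM2 E3–luciferase fusion; Amount: 2000 cells in each well; Medium: DMEM; Schedule: 4 h settle plus 2 h compound, 37 °C; Technique: SteadyLite luciferase luminescence after 15 min room-temperature reagent incubation; Benchmarks: plate control and blank wells.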
Hsp70 act – Hsp70 transcriptional activation, primary screen | HeLa Hsp70 promoter luciferase reporter, luminescence; scaled: vehicle 0, proteasome-inhibitor control 100% | AID 1203 | activation, % at 10 µM | hit rate 0.04% among 200,000;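 active means activation above the mean across all tested compounds plus 3 SD, cutoff set per campaign, cut at about 5.5% in these data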;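 further: 100% = MG132 at 30 µM as the positive control and 0% = DMSO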
HSF1 inhib – HSF1 inhibition; hit rate 0.77% among 300,000; NIH3T3-HGL HSE-luciferase, MG132-induced, luminescence 8 h; hits give low values; activity change, negative = inhibition, % at 7.5 µM (by protocol);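 active means more than half of replicate wells show activity change below -50%, luminescence cut by over half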;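 further: luciferase reports HSF-1 transcriptional activity via heat shock element; 0% = median of DMSO wells and -100% = zero luminescence signal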
HSV replic up – HSV replication enhancement; HSV replication augmentation in cells, fold increase; maximum fold increase; hit rate 0.005% among 220,000; AID 1956; in the data active means maximum fold increase above about 1.5; tested in PC3 cells
Active calls of the source: *; i = inactive; . = no result shown. Shown are actives, neighbours in structure and some others; about 2.6% of the full set was active somewhere.

SMILES | HSF1 activator | Rad51 HR inh | Mdm2 ligase inh | Hsp70 act | HSF1 inhib | HSV replic up
COc1cc(C2C(C(=O)c3cc4ccccc4o3)=C(O)C(=O)N2c2cc(C)on2)cc(OC)c1OC (stereo not drawn) | 57.1* | . | . | . | 25.4 | .
Cc1cc(OCC(=O)O/N=C(\N)c2ccccc2)ccc1Br | 15.6 | . | 3.0 | 0.0 | 5.1 | i
Cc1ccc(-c2nc(NCCN(C)C)c3ccccc3n2)cc1 | 26.1 | . | . | . | -5.3 | .
CC(C)CN(CC(C)C)c1nc(N)c(C#N)c(CC#N)c1C#N | 131.9* | 4.5 | -9.1 | 0.0 | 111.8 | i
Cc1cccc(NC(=S)N(CCN(C)C)C(C)c2cccnc2)c1 (stereo not drawn) | 60.1* | 35.1 | -8.2 | -0.3 | 23.1 | i
COc1ccc(CCNC(=O)Nc2cc(F)c(F)cc2Cl)cc1OC | -2.7 | . | . | . | -1.9 | .
COC(=O)c1nnn(CC(=O)NC(=O)Nc2ccccc2)c1C(=O)OC | -7.0 | 16.6 | 4.9 | -0.6 | -5.1 | i
O=S(=O)(Nc1ccc2c(c1)OCCO2)c1cccc2nsnc12 | -67.0 | 3.1 | -30.9 | -0.4 | -59.4* | i
O=C(C1CCCN(S(=O)(=O)c2ccc(Cl)cc2)C1)N(Cc1cccs1)C1CC1 (stereo not drawn) | -72.6 | 6.9 | -16.0 | -0.2 | -65.3* | i
O=C(CCN1C(=O)/C(=C/c2cccs2)SC1=S)Nc1ccc(O)cc1 | 14.5 | . | . | . | 11.1 | .
Cc1cccc(C)c1NC(=O)N1C(C(=O)O)CSC1C(=O)O (stereo not drawn) | -90.0 | -6.0 | -5.2 | 0.2 | -87.7* | i
O=C(c1cn(-c2ccccc2)nc1-c1cccs1)N1CCOCC1 | 6.6 | -8.2 | 32.7* | -0.2 | 0.1 | i
O=C(c1cc(-c2ccc(F)cc2)on1)N1CCCC1 | 61.5* | . | -4.7 | -0.1 | 28.9 | .
COc1ccc(N/C=C2\C(=O)CCc3c2oc2cc(Cl)c(O)c(Cl)c32)cc1 | 61.8* | -261.0 | -2.3 | . | 40.8 | i
Nc1ncnc2c1ncn2[C@@H]1O[C@H](CO)[C@@H](O)[C@H]1O | 4.1 | 8.4 | . | -0.2 | -5.7 | i
COc1ccccc1N=Nc1ccc(O)c2ncccc12 | -79.4 | . | . | . | -78.2* | .
Cc1[nH]n(-c2ccccc2)c(=S)c1C=Nc1cccc([N+](=O)[O-])c1 | -66.8 | -4.4 | -5.3 | -0.2 | -59.5* | i
Cc1cccc(OCC(=O)Nc2ccc3c(c2)nc(CCN2CCCCC2)n3C)c1 | 84.2* | . | . | . | 83.8 | .
Cn1c(NC(=S)Nc2ccccc2)nc2ccccc21 | 77.4* | 0.5 | -33.1 | -0.2 | 39.8 | i
CCc1ccc(CN(C)C(=O)c2cc(COc3ccc(OC)cc3Cl)on2)nc1 | 55.8* | . | . | . | 22.5 | .
O=C(CSc1nnc(CNC(=O)c2ccco2)o1)Nc1ccccc1C(F)(F)F | 3.9 | . | . | . | -3.2 | .
COc1ccc(N2C(=O)Cc3ccccc3C2=O)cc1 | -2.4 | . | . | . | 2.5 | .
COc1ccc(C2=NC(=O)/C(=C\c3cc(OC)c(OC)c(OC)c3)O2)cc1 | . | -71.5 | -6.3 | -0.3 | . | i
O=c1c2ccccc2ncn1-c1ccc([N+](=O)[O-])cc1Cl | -51.7 | . | . | . | -40.7 | .
COc1ccc2ccccc2c1C1CC(=O)N2CN(C3CCCCC3)CSC2=C1C#N (stereo not drawn) | -63.6 | -1.2 | -9.6 | -0.5 | -53.7* | i
SMILES | HSF1 activator | Rad51 HR inh | Mdm2 ligase inh | Hsp70 act | HSF1 inhib | HSV replic up
O=[N+]([O-])c1cc(Cl)ccc1-c1nc(-c2ccccc2)no1 | 95.0* | 10.4 | -19.2 | 0.7 | 39.1 | i
COc1ccc(NCc2nnc(SCC(=O)Nc3ccccc3OC)o2)cc1 | 1.5 | 4.0 | -12.5 | -0.3 | -1.1 | i
Cc1ccc(/C=C/c2nnc(-c3ccccc3)o2)cc1 | 54.6* | -0.6 | -13.3 | 0.1 | 19.4 | i
CC(/C=N/NC(=O)c1cc(-c2ccc(C)o2)[nH]n1)=C\c1ccccc1 | 14.6 | -3.4 | -14.2 | -0.2 | -6.8 | i
C/C(=N\Nc1ccc([N+](=O)[O-])cc1)c1ccco1 | 55.3* | -74.5 | 4.5 | 0.5 | 14.9 | i
Clc1ccc(-c2noc(/C=C/c3ccccc3)n2)cc1 | 39.2 | -6.3 | -5.2 | . | 20.7 | i
O=C(Nc1ccc(Br)cn1)c1ccc(Br)s1 | 70.1* | . | . | . | 37.1 | .
Cc1ccccc1Oc1nc2c(C)cccn2c(=O)c1/C=C(\C#N)C(=O)Nc1c(C)n(C)n(-c2ccccc2)c1=O | 136.6* | -1.2 | -17.4 | -0.2 | 104.8 | i
CSc1ncc(C(=O)Nc2ccccc2)cn1 | 2.8 | . | . | . | 5.1 | .
Cc1ccc(SCC(=O)O/N=C(\N)c2ccc([N+](=O)[O-])cc2)cc1 | 27.1 | 1.1 | -10.2 | 0.1 | 4.5 | i
CCOC(=O)c1c(NC(=O)c2ccccc2)sc2c(O)c(CN(CC)CC)ccc12 | -75.1 | -1.9 | -16.6 | 0.2 | -73.4* | i
CCOC(=O)C1(CC2CCCCO2)CCN(Cc2cc(F)ccc2-n2cccn2)CC1 (stereo not drawn) | -7.5 | -0.4 | -14.6 | -0.3 | -4.9 | i
Cc1ccccc1-c1nnc(SCC(=O)N2CCCC2)o1 | 15.9 | . | . | . | -1.0 | .
Cc1nnsc1S(=O)c1ccc(Cl)cc1 (stereo not drawn) | 5.1 | . | . | . | 3.0 | .
CCC1(c2ccccc2)NC(=O)N(CC(=O)NCc2ccccc2OC)C1=O (stereo not drawn) | 106.9* | . | . | . | 60.0 | .
Cc1cccc2sc(NNC(=O)C3COc4ccccc4O3)nc12 (stereo not drawn) | -90.2 | -9.7 | . | -0.2 | -86.8* | i
O=C(CSc1n[nH]c(=O)n1-c1ccccc1)N1CCOCC1 | 8.3 | . | . | . | -5.0 | .
Cc1ccc(OCC(=O)O/N=C(\N)c2ccccn2)cc1C | 107.8* | 4.5 | -19.4 | . | 62.3 | i
O=C(Nc1nnc(CCc2ccccc2)s1)c1ccccc1 | 50.7* | . | . | . | 17.4 | .
NC(=O)C1CCN(c2oc(/C=C/c3ccccc3)nc2S(=O)(=O)c2ccccc2)CC1 | 1.9 | . | . | . | -3.5 | .
CC(=O)NC(=S)Nc1ccc(NC(=O)COc2ccc(Cl)cc2)cc1 | 64.4* | -1.9 | -30.5 | -0.3 | 32.1 | i
COc1ccc(/C=C2\SC(=O)N(CCNC(=O)CN3C(=O)NC4(CCCC4)C3=O)C2=O)cc1 | 1.1 | . | . | . | 2.2 | .
NC(=O)CC(NC(=O)c1ccccc1)c1ccc(N2CCCCCCC2)c([N+](=O)[O-])c1 (stereo not drawn) | -23.0 | . | . | . | -0.6 | .
Cc1[nH]nc2c1C(=O)CCC2 | -35.4 | 85.6* | -5.2 | -0.1 | -21.7 | i
Cc1nc2ccc(NC(=O)c3cc(Cl)ccn3)cc2s1 | 39.5 | . | . | . | 16.9 | .
CCOc1ncccc1C(=O)NCCc1c[nH]c2ccccc12 | 89.4* | . | . | . | 51.0 | .
Cc1cccc(C)c1OCCCCn1cnc2ccccc2c1=O | 20.8 | -5.2 | -4.3 | -0.1 | 7.7 | i
CCN(CC)CCOC(=O)c1ccc([N+](=O)[O-])cc1 | -20.5 | . | -8.0 | . | -6.4 | i
C=CCOC(=O)C1=C[C@H](c2ccc3c(c2)OCO3)C[C@H](OCCCCO)O1 | 6.9 | -5.3 | . | . | -1.7 | i
O=C(O)CCc1ccc(-c2ccc(F)cc2)n1CC(=O)O | -9.4 | 1.7 | -1.8 | -0.6 | 4.3 | i

Screening data deposited in PubChem by several laboratories.
